From ChEMBL document CHEMBL1914404, “Synthesis and biochemical evaluation of δ(2)-isoxazoline derivatives as DNA methyltransferase 1 inhibitors” (J Med Chem, 2011)
Active and inactive are the calls of the source. No cut-off for these calls is given here.

How the values were obtained:
HCT-116 [1] = test: Antiproliferative activity against human HCT116 cells assessed as growth inhibition by measuring proliferation rate after 72 hrs by trypan blue staining; type: functional, cell-based
Method in brief: (§1)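 HCT116 colon carcinoma cells incubated 72 h with test compound at 300, 500 and 750 μM, azacytidine 1 μM as positive control, DMSO alone as control.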

HCT-116 [2] = test: Antiproliferative activity against human HCT116 cells assessed as growth inhibition by measuring doubling time after 72 hrs by trypan blue staining; type: functional, cell-based; method in brief: as §1
[3] = molecular target: T1, DNA (cytosine-5)-methyltransferase 1 (Homo sapiens, UniProt P26358); test: Inhibition of human recombinant DNMT1 expressed in Sf9 cells assessed as remaining activity at 2 mM after 3 hrs by scintillation counting in presence of [3H]S-adenosyl methionine
T1 sequence (P26358 whole entry): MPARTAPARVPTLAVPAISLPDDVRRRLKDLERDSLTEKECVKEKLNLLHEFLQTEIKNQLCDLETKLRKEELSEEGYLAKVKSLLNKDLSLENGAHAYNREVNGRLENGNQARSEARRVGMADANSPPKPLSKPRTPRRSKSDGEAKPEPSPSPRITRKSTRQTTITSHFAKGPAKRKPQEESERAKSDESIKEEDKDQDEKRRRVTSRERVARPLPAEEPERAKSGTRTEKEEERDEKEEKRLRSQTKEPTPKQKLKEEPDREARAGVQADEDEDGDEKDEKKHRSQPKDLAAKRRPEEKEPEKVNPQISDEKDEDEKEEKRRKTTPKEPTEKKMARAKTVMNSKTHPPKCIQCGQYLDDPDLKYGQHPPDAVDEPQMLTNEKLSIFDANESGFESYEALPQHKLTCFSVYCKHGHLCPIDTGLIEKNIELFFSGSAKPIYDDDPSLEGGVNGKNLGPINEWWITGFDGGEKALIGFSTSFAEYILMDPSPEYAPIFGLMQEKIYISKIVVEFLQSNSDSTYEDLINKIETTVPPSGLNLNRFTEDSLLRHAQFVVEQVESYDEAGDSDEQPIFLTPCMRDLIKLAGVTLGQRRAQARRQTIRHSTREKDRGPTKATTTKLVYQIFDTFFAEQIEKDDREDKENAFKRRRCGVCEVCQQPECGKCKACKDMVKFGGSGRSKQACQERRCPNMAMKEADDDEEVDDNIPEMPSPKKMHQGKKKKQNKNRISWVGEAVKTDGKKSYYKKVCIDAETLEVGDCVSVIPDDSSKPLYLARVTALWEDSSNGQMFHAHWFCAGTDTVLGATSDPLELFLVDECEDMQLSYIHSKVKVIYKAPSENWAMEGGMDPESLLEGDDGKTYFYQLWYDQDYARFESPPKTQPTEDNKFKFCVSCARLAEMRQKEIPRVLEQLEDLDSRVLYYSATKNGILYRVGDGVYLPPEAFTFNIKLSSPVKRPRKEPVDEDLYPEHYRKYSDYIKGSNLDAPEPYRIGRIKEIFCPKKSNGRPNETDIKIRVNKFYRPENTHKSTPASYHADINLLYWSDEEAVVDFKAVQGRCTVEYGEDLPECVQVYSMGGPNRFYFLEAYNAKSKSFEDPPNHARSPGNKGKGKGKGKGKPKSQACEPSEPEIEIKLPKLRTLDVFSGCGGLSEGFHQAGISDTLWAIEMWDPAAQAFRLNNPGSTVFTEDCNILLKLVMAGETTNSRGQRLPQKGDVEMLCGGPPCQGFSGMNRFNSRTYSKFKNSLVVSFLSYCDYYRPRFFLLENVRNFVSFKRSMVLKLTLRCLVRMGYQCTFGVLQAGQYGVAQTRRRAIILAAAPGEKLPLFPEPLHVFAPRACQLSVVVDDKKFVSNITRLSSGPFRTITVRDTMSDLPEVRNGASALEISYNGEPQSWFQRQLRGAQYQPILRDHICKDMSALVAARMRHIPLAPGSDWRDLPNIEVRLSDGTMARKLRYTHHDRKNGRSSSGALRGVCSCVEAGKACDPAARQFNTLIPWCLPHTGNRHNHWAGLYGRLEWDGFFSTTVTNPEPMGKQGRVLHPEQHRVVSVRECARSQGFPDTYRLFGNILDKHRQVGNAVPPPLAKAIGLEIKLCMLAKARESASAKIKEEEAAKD
Method in brief: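 Single-point screen at 2 mM (compounds in DMSO, DMSO control) against 500 nM Sf9-expressed human DNMT1, hemimethylated oligo 0.4 μM, 0.7 μM [3H]AdoMet, pH 7.5 Tris buffer, 37 °C for 3 h; filter-bound tritium counted. Relative enzyme activity (% of control) as mean of three measurements with SD; inhibition >20% scored positive.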

[4] = molecular target: T1, DNA (cytosine-5)-methyltransferase 1; test: Inhibition of human recombinant DNMT1 expressed in Sf9 cells assessed as incorporation of [3H]S-adenosyl methionine into hemimethylated oligonucleotide substrate after 3 hrs by scintillation counting
[5] = molecular target: T1, DNA (cytosine-5)-methyltransferase 1; test: Selectivity ratio of IC50 for procaine to compound for human recombinant DNMT1 expressed in Sf9 cells assessed as incorporation of [3H]S-adenosyl methionine into hemimethylated oligonucleotide substrate after 3 hrs by scintillation counting
[6] = molecular target: T1, DNA (cytosine-5)-methyltransferase 1; test: Non-competitive inhibition of human recombinant DNMT1 expressed in Sf9 cells using oligonucleotide as substrate after 1 hr by scintillation counting
Method in brief: (§2)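 Mode-of-inhibition assay: standard DNMT1 filter assay (500 nM enzyme) modified with inhibitor fixed at 150 μM and 1 h at 37 °C; either [3H]SAM or the oligo substrate concentration increased while the other held. Activity with inhibitor under standard conditions set as 100% inhibition; curves interpreted by the Lai and Wu model.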

HCT-116 [7] = test: Antiproliferative activity against human HCT116 cells after 72 hrs by trypan blue staining; type: functional; settings: HCT-116, 72 h; method in brief: as §1
[8] = molecular target: T1, DNA (cytosine-5)-methyltransferase 1; test: Competitive inhibition of human recombinant DNMT1 expressed in Sf9 cells using [3H]S-adenosyl methionine as substrate at 150 uM after 1 hr by scintillation counting; method in brief: as §2

| Activity [3] | Structure (SMILES) | also measured |
| --- | --- | --- |
|  | O=[N+]([O-])c1ccc(C2=NC[C@H](CN3CCCC3)O2)cc1 | growth inhibition (GI) (HCT-116 [1]): inactive; growth inhibition (GI) (HCT-116 [2]): inactive |
| 90.6% | Cc1ccc(S(=O)(=O)Oc2ccc(C3=NOC(CN(C)C)C3)cc2)cc1 (configuration not stated) |  |
| 17.1% | CN(C)CC1CC(Cc2ccccc2)=NO1 (configuration not stated) |  |
| 0.5% | Nc1ncnc2c1ncn2[C@@H]1O[C@H](CSCC[C@H](N)C(=O)O)[C@@H](O)[C@H]1O |  |
| 20.2% | CN(C)CC1CC(c2ccc(N)cc2)=NO1 (configuration not stated) | IC50 [4]: 270 µM |
| 0.3% | CN(C)CC1CC(c2ccc([N+](=O)[O-])cc2)=NO1 (configuration not stated) | IC50 [4]: 150 µM; Ratio IC50 [5]: 10; inhibition [6]: Active; GI50 (HCT-116 [7]): 360 µM; inhibition [8]: Active |
| 3.8% | CN1CC2ON=C(Cc3ccc([N+](=O)[O-])cc3)C2C1 (configuration not stated) | IC50 [4]: 310 µM |
| inactive | CCN(CC)CCOC(=O)c1ccc(N)cc1 |  |
| 18.6% | Cc1ccc(S(=O)(=O)Oc2ccc(C3=NOC4CN(C)CC34)cc2)cc1 (configuration not stated) |  |
| 23% | CN(C)CC1CC(c2ccc(C(=O)O)cc2)=NO1 (configuration not stated) |  |
| 88% | CN(C)CC1CC(c2ccc(O)cc2)=NO1 (configuration not stated) |  |
| inactive | CN(C)CC1CC(c2ccccc2)=NO1 (configuration not stated) |  |
| inactive | COc1ccc(CC2=NOC(CN(C)C)C2)cc1 (configuration not stated) |  |
| 28.3% | CN(C)CC1CC(Cc2ccc(N)cc2)=NO1 (configuration not stated) |  |
| inactive | O=C(O)[C@H](Cc1c[nH]c2ccccc12)N1C(=O)c2ccccc2C1=O |  |
| 3.3% | COc1ccc(C2=NOC(CN(C)C)C2)cc1 (configuration not stated) |  |
| 14.8% | CN(C)CC1CC(Cc2ccc([N+](=O)[O-])cc2)=NO1 (configuration not stated) | IC50 [4]: 1600 µM |

| Structure (SMILES) | Activity [3] | also measured |
| --- | --- | --- |
| CN1CC2ON=C(Cc3ccccc3)C2C1 (configuration not stated) | 84% |  |
| CN1CC2ON=C(c3ccc(O)cc3)C2C1 (configuration not stated) | inactive |  |
| CN1CC2ON=C(c3ccccc3)C2C1 (configuration not stated) | inactive |  |
| CN1CC2ON=C(c3ccc([N+](=O)[O-])cc3)C2C1 (configuration not stated) | 34.9% |  |
| CN1CC2ON=C(c3ccc(C(=O)O)cc3)C2C1 (configuration not stated) | inactive |  |
| COc1ccc(CC2=NOC3CN(C)CC23)cc1 (configuration not stated) | 1.7% | IC50 [4]: 1130 µM |
| CN1CC2ON=C(Cc3ccc(N)cc3)C2C1 (configuration not stated) | 3.3% |  |
| COc1ccc(C2=NOC3CN(C)CC23)cc1 (configuration not stated) | 95.6% |  |
| CN1CC2ON=C(c3ccc(N)cc3)C2C1 (configuration not stated) | 5.1% | IC50 [4]: 570 µM |
